According to ChEMBL document CHEMBL4311931, “Controlling cellular distribution of drugs with permeability modifying moieties” (Medchemcomm, 2019):
pEC50, pIC50, pKi: −log10 of the molar value.

Legend:
[1] = Permeability of compound in 5% DMSO after 7 hrs by PAMPA; format: ADME; details: read-out: permeability
[2] = biological target: T1, Nicotinamide phosphoribosyltransferase (Homo sapiens, UniProt P43490); assay: Displacement of fluorescent labelled OG488 from human full length FLAG-tagged NAMPT (1 to 491 residues) expressed in HEK293-6E cells in absence of PRPP by TR-FRET assay; format: cell-based
T1 sequence (P43490 whole entry, the tested form may be a part): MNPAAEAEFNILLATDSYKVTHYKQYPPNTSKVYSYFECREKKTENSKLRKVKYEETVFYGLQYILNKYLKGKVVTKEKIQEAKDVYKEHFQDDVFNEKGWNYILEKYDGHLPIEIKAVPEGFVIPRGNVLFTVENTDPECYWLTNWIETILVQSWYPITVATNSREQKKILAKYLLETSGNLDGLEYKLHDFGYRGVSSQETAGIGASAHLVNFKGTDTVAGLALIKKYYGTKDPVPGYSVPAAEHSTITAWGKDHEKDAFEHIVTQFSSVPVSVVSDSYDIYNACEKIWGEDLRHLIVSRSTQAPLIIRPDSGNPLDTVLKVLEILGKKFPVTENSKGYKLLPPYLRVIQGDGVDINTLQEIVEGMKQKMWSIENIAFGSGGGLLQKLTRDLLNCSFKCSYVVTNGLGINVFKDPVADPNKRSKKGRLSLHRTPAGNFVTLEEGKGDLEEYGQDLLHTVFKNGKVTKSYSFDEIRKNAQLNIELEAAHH

[3] = biological target: T1, Nicotinamide phosphoribosyltransferase; assay: Displacement of fluorescent labelled OG488 from human full length FLAG-tagged NAMPT (1 to 491 residues) expressed in HEK293-6E cells in presence of PRPP by TR-FRET assay; format: cell-based
PC-3 = assay: Antiproliferative activity against human PC3 cells assessed as reduction in cell viability by Celltiter-Glo assay; format: functional, cell-based
Summary of the method: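 PC3 cells from ATCC, authenticated by STR analysis. Viability was read by CellTiter-Glo, and cell EC50 is the geometric mean of at least two duplicate runs.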

K562 = assay: Antiproliferative activity against human K562 cells assessed as reduction in cell viability by measuring ATP level incubated for 3 days by Celltiter-Glo assay; format: functional, cell-based; details: K562, 72 h
Summary of the method: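 K562 cells grown in RPMI 1640 with 50 mM HEPES and 10% FBS at 37 °C in 5% CO2, then plated at 20 000 cells per well. Compounds were log-serially diluted in DMSO, then in RPMI, to final concentrations of 10 000 nM to 0.01 nM. Cells were exposed for 3 days, and total intracellular ATP was read by CellTiter-Glo. IC50 is the geometric mean of at least two duplicate runs.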

DLD-1 [4] = assay: cells; details: Homo sapiens
DLD-1 [5] = assay: cells; details: Homo sapiens; remark: listed apart in the source
[6] = biological target: T2, Beta-2 adrenergic receptor (Homo sapiens, UniProt P07550); assay: Displacement of [3H](-)CGP 12177 from human recombinant beta2 adrenoceptor after 120 mins by scintillation counting method
Target sequence in this assay (P07550 whole entry): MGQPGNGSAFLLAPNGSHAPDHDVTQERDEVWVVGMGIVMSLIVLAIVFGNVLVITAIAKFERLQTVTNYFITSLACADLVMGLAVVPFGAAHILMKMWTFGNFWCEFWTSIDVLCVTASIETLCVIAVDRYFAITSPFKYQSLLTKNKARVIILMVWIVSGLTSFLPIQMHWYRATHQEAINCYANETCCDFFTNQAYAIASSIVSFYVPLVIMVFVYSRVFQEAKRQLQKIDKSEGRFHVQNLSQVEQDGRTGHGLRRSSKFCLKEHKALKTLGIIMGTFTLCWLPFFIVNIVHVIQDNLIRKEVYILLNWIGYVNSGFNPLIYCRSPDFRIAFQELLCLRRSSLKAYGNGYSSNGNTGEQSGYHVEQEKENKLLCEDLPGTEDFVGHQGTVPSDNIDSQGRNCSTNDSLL

[7] = biological target: T3, 5-hydroxytryptamine receptor 1A (Homo sapiens, UniProt P08908); assay: Displacement of [3H]-OH-DPAT from human recombinant 5-HT1A receptor measured after 60 mins by scintillation counter method
T3 sequence (P08908 whole entry): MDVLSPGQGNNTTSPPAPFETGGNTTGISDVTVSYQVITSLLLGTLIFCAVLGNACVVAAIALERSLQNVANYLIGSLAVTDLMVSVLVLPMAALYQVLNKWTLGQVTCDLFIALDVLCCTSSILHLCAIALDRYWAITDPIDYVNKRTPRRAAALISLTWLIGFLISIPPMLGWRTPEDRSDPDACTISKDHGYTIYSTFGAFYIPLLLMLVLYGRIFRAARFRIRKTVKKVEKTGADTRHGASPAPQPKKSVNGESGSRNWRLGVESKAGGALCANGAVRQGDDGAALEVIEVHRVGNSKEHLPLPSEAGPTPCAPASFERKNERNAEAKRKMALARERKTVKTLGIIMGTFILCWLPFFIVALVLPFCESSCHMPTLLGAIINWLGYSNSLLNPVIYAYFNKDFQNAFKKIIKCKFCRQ

[8] = biological target: T2, Beta-2 adrenergic receptor; assay: Displacement of [3H](-)CGP 12177 from human recombinant beta2 adrenoceptor after 120 mins by scintillation counting method relative to parent compound
Target sequence in this assay (P07550 whole entry, looked up): as the sequence (P07550 whole entry) above

[9] = biological target: T4, 5-hydroxytryptamine receptor 1A (Homo sapiens) (UniProt P08908); assay: Displacement of [3H]-OH-DPAT from human recombinant 5-HT1A receptor measured after 60 mins by scintillation counter method relative to parent compound
T4 sequence (whole entry): T3 sequence (P08908 whole entry)

[10] = biological target: T3, 5-hydroxytryptamine receptor 1A; assay: Antagonist activity at human 5HT1A expressed in BAF3 cells by fluorimetry analysis; format: cell-based
[11] = biological target: T2, Beta-2 adrenergic receptor; assay: Antagonist activity at human recombinant beta2 adrenoreceptor expressed in CHOK1 cells incubated for 30 mins by HTRF; format: cell-based
Target sequence in this assay (P07550 whole entry): as the sequence (P07550 whole entry) above

[12] = biological target: T2, Beta-2 adrenergic receptor; assay: Antagonist activity at human recombinant beta2 adrenoreceptor expressed in CHOK1 cells incubated for 30 mins by HTRF relative to parent compound; format: cell-based
Target sequence in this assay (P07550 whole entry, looked up): as the sequence (P07550 whole entry) above

## NCc1cccc(C(=O)N2CCC(CCCCNC(=O)/C=C/c3cccnc3)CC2)c1
[1]
  Papp at 7 h: 0.092 ×10⁻⁶ cm/s
[2]
  pKi: 7.26
[3]
  pKi: 8.96
PC-3
  pIC50: 7.52

## Cc1nc(Nc2ncc(C(=O)Nc3c(C)cccc3Cl)s2)cc(N2CCN(CCOCCOCCNC(=O)OC(C)(C)C)CC2)n1
[1]
  Papp at 7 h: 0.0065 ×10⁻⁶ cm/s
K562
  pIC50: 8.79

## O=C(c1cc(Cc2n[nH]c(=O)c3ccccc23)ccc1F)N1CCNCC1
[1]
  Papp at 7 h: 0.081 ×10⁻⁶ cm/s
DLD-1 [4]
  pEC50: < 4.00
DLD-1 [5]
  pEC50: 6.70

## C=CCc1ccccc1OCC(O)CNCCOCCOCCOCCOCCNC(=O)C1C(C(=O)O)C(C(=O)O)C1C(=O)O (stereo not drawn)
[1]
  Papp at 7 h: 0.0012 ×10⁻⁶ cm/s
[6]
  pKi: 6.29
[7]
  pKi: 5.75
[8]
  fold change (FC): 1024
[9]
  fold change (FC): 82.4
[10]
  pIC50: < 6.00
[11]
  pIC50: < 6.00
[12]
  fold change (FC): 303

## CC(C)NCC(O)COc1ccccc1CCCSCC(=O)NCCOCCOCCNC(=O)C1C(C(=O)O)C(C(=O)O)C1C(=O)O (stereo not drawn)
[6]
  pKi: 7.10
[7]
  pKi: 5.76
[8]
  fold change (FC): 24.6
[9]
  fold change (FC): 35.2
[10]
  pIC50: < 5.00
[11]
  pIC50: 6.42
[12]
  fold change (FC): 5.27

## C=CCc1ccccc1OCC(O)CNCCOCCOCCOCCOCCN (stereo not drawn)
[6]
  pKi: 7.99
[7]
  pKi: 7.45
[8]
  fold change (FC): 20.6
[9]
  fold change (FC): 1.66
[10]
  pIC50: < 6.00
[11]
  pIC50: 7.00
[12]
  fold change (FC): 30.3

## O=C(/C=C/c1cccnc1)NCCCCC1CCN(C(=O)c2cccc(CNC(=O)COCCOCCNC(=O)CS(=O)(=O)O)c2)CC1
[2]
  pKi: 6.55
[3]
  pKi: 8.10
PC-3
  pIC50: 5.14

## Cc1nc(Nc2ncc(C(=O)Nc3c(C)cccc3Cl)s2)cc(N2CCNCC2)n1
[1]
  Papp at 7 h: 0.0371 ×10⁻⁶ cm/s

## O=C(/C=C/c1cccnc1)NCCCCC1CCN(C(=O)c2ccccc2)CC1 [DAPORINAD]
[1]
  Papp at 7 h: 39.5 ×10⁻⁶ cm/s
PC-3
  pIC50: 8.22

## Cc1nc(Nc2ncc(C(=O)Nc3c(C)cccc3Cl)s2)cc(N2CCN(CCO)CC2)n1.O [DASATINIB]
[1]
  Papp at 7 h: 1.49 ×10⁻⁶ cm/s
K562
  pIC50: 9.20

## O=C(CS(=O)(=O)O)NCCOCCOCC(=O)N1CCN(C(=O)c2cc(Cc3n[nH]c(=O)c4ccccc34)ccc2F)CC1
DLD-1 [4]
  pEC50: 4.28
DLD-1 [5]
  pEC50: 5.96

## COC(=O)CSCCCc1ccccc1OCC(O)CNC(C)C (stereo not drawn)
[1]
  Papp at 7 h: 0.0436 ×10⁻⁶ cm/s
[6]
  pKi: 7.82
[7]
  pKi: 7.25
[8]
  fold change (FC): 1
[9]
  fold change (FC): 1
[10]
  pIC50: 5.54
[11]
  pIC50: 7.14
[12]
  fold change (FC): 1

## O=C(/C=C/c1cccnc1)NCCCCC1CCN(C(=O)c2cccc(CNC(=O)COCCOCCNC(=O)C3C(C(=O)O)C(C(=O)O)C3C(=O)O)c2)CC1 (stereo not drawn)
[2]
  pKi: 6.44
[3]
  pKi: 8.23
PC-3
  pIC50: 5.14

## NCCOCCOCC(=O)N1CCN(C(=O)c2cc(Cc3n[nH]c(=O)c4ccccc34)ccc2F)CC1
[1]
  Papp at 7 h: 0.00119 ×10⁻⁶ cm/s
DLD-1 [4]
  pEC50: < 4.00
DLD-1 [5]
  pEC50: 6.22

## C=CCc1ccccc1OCC(O)CNC(C)C (stereo not drawn) [ALPRENOLOL]
[1]
  Papp at 7 h: 10.9 ×10⁻⁶ cm/s
[7]
  pKi: 7.67
[10]
  pIC50: 6.20

## CC(C)(C)OC(=O)NCCOCCOCC(=O)N1CCN(C(=O)c2cc(Cc3n[nH]c(=O)c4ccccc34)ccc2F)CC1
DLD-1 [4]
  pEC50: < 4.00
DLD-1 [5]
  pEC50: 6.15

## CC1(CCCCCC(=O)NCCOCCOCC(=O)NCc2cccc(C(=O)N3CCC(CCCCNC(=O)/C=C/c4cccnc4)CC3)c2)C(/C=C/C=C/C=C2/N(CCCS(=O)(=O)O)c3ccc(S(=O)(=O)O)cc3C2(C)C)=[N+](CCCS(=O)(=O)[O-])c2ccc(S(=O)(=O)O)cc21 (stereo not drawn)
[2]
  pKi: 6.85
[3]
  pKi: 8.89
PC-3
  pIC50: 6.71
